What was measured:
Androgen receptor = target: T1, Androgen receptor (Homo sapiens, UniProt P10275)
T1 sequence (P10275 whole entry): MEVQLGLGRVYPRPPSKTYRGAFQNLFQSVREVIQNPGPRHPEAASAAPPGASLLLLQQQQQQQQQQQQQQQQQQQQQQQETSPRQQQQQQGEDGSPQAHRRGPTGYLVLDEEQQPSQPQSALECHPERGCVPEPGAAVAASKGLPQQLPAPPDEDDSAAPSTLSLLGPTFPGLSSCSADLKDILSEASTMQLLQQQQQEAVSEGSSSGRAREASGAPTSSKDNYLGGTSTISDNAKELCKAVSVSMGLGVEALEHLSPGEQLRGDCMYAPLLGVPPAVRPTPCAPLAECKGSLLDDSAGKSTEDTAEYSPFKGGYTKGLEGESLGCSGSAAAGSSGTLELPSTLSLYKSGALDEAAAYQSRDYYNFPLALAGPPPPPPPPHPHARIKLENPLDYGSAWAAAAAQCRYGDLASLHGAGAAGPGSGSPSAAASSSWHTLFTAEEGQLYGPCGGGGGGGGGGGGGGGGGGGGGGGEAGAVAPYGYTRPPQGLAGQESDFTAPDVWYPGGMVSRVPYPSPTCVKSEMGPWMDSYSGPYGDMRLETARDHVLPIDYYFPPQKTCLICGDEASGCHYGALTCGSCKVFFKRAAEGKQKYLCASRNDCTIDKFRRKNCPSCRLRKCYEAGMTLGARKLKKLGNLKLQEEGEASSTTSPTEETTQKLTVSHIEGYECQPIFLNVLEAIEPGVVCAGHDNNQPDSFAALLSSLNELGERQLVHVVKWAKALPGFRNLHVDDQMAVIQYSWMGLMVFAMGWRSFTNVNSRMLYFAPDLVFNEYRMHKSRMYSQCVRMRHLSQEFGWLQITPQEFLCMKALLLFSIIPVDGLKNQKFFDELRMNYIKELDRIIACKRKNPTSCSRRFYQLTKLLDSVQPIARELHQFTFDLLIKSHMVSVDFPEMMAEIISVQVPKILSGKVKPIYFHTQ

[1] = target: T2, Progesterone receptor (Homo sapiens) (UniProt P06401); test: (§1) Compound was tested for agonistic activity by cotransfection assay against human Progesterone receptor in CV-1 cells; format: functional, cell-based
T2 sequence (whole entry): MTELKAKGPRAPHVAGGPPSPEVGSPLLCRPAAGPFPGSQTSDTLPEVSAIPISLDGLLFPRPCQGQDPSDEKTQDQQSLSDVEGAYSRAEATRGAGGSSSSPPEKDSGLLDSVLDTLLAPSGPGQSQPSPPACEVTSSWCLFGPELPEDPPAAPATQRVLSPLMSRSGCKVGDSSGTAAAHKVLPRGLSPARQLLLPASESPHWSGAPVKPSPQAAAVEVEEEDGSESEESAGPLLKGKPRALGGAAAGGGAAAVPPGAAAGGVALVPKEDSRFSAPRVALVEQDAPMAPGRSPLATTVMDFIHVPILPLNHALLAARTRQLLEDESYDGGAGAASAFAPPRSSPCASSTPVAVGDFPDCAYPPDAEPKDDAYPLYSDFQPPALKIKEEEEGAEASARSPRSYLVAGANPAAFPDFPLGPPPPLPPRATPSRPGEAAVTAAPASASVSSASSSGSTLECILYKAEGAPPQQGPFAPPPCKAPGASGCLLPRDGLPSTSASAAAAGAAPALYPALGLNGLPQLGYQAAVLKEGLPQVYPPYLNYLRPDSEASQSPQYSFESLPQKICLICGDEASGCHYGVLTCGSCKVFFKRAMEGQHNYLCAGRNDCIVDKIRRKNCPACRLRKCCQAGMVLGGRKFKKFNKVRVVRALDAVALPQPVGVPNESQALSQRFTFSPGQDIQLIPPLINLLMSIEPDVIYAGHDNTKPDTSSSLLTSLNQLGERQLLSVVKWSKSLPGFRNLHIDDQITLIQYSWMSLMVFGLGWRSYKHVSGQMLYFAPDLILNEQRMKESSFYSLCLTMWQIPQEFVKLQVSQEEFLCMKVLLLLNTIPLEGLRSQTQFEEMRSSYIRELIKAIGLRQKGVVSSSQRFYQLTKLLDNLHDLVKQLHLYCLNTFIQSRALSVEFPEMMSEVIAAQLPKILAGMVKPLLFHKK

Glucocorticoid receptor = target: T3, Glucocorticoid receptor (Homo sapiens, UniProt P04150)
T3 sequence (P04150 whole entry): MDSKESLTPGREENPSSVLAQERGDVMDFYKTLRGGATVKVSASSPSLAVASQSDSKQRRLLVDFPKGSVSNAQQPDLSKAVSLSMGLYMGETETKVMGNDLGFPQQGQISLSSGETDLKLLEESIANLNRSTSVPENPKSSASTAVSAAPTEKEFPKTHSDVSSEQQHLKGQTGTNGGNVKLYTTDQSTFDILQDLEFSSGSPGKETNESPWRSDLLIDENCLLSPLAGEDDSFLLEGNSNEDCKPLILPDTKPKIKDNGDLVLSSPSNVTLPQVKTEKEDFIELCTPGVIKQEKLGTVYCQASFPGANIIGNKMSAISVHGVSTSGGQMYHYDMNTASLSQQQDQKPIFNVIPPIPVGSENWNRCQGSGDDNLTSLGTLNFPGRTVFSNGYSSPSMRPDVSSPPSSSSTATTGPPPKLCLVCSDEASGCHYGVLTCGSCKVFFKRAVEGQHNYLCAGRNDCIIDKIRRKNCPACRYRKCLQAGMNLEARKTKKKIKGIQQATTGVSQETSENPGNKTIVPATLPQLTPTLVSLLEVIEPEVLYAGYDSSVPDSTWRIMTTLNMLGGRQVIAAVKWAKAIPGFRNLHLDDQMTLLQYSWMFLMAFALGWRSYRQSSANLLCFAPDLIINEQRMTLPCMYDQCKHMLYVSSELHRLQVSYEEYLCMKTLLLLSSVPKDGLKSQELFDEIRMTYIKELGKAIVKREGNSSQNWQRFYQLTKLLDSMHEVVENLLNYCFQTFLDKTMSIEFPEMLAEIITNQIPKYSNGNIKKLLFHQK

[2] = target: T2, Progesterone receptor (Homo sapiens); test: (§2) Agonistic activity by cotransfection assay against human Progesterone receptor in T47D cells; format: functional, cell-based
Summary of the method: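 T47D human breast cancer cells (high endogenous hPR) incubated with test compound in 96-well format; alkaline phosphatase expression measured by absorbance. […] EC50 from full dose–response curves; mean of at least three separate experiments in triplicate, or single experiment where no error given.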

Progesterone receptor [3] = target: T4, Progesterone receptor (Homo sapiens, UniProt P06401); test: as §2; format: functional, cell-based
T4 sequence (P06401 whole entry): T2 sequence (whole entry)

Progesterone receptor [4] = target: T4, Progesterone receptor; test: as §1; format: functional, cell-based
Progesterone receptor [5] = target: T4, Progesterone receptor; test: Compound was evaluated for its binding affinity against baculovirus expressed Progesterone receptor
Progesterone receptor [6] = target: T4, Progesterone receptor; test: (§3) Antagonistic activity by cotransfection assay against human Progesterone receptor in CV-1 cells; format: functional, cell-based
[7] = target: T2, Progesterone receptor (Homo sapiens); test: as §3; format: functional, cell-based
Progesterone receptor [8] = target: T4, Progesterone receptor; test: Agonistic effect on transcriptional activity in T47D cells expressing human Progesterone receptor; format: functional, cell-based
Summary of the method: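 T47D human breast cancer cells, which express high levels of hPR, incubated with test compound. Readout is absorbance from induced alkaline phosphatase expression. […] Values are the mean of at least three separate experiments in triplicate; values without SEM are from a single experiment.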

Compound	Ki (Androgen receptor) [nM]	Efficacy [1] [%]	Ki (Glucocorticoid receptor) [nM]	Efficacy [2] [%]	EC50 (Progesterone receptor [3]) [nM]	EC50 (Progesterone receptor [4]) [nM]	Ki (Progesterone receptor [5]) [nM]	IC50 (Progesterone receptor [6]) [nM]	Efficacy [7] [%]	EC50 (Progesterone receptor [8]) [nM]
C[C@H]1C(=O)C(C)(C)Nc2ccc3c(c21)[C@H](c1ccccc1)Oc1ccccc1-3	1080	103	909	102	35	9	28.6			
C[C@@H]1C(=O)C(C)(C)Nc2ccc3c(c21)[C@H](c1ccc(Cl)cc1)Oc1ccccc1-3	1180	122	331	97						
CC1(C)C=Cc2c(ccc3c2C(c2ccc(Cl)cc2)Oc2ccccc2-3)N1 (centres undefined)		28				1300	10.5	140	50	
CC1C(=O)C(C)(C)Nc2ccc3c(c21)/C(=C/c1cccc(F)c1)Oc1ccccc1-3 (centres undefined)	560	155	4730	83	25	8.7	3.5			
C[C@@H]1CC(C)(C)Nc2ccc3c(c21)[C@H](c1ccc(Cl)cc1)Oc1ccccc1-3		58				48	91	3100	56	
C[C@@H]1c2c(ccc3c2[C@H](c2ccc(Cl)cc2)Oc2ccccc2-3)NC(C)(C)[C@H]1O							> 500	3200	69	
C[C@H]1c2c(ccc3c2[C@H](c2ccc(Cl)cc2)Oc2ccccc2-3)NC(C)(C)[C@@H]1O							> 500	460	91	
CC1C(=O)C(C)(C)Nc2ccc3c(c21)/C(=C/c1ccccc1)Oc1ccccc1-3 (centres undefined)	1200	133	680	93	18.3	17	4.9			
C=C1CC(C)(C)Nc2ccc3c(c21)C(c1ccc(Cl)cc1)Oc1ccccc1-3 (centres undefined)		30				124		1760	81	
C[C@H]1CC(C)(C)Nc2ccc3c(c21)[C@H](c1ccc(Cl)cc1)Oc1ccccc1-3		39				39	10.1			
CC1(C)Nc2ccc3c(c2C(C)(C)C1=O)C(c1ccc(Cl)cc1)Oc1ccccc1-3 (centres undefined)		36				9.8	5.3			
CC1=CC(C)(C)Nc2ccc3c(c21)C(C)Oc1ccc(Cl)cc1-3 (centres undefined)				42						
CC(=O)O[C@]1(C(C)=O)CC[C@H]2[C@@H]3C[C@H](C)C4=CC(=O)CC[C@]4(C)[C@H]3CC[C@@]21C				90						
C[C@H]1C(=O)C(C)(C)Nc2ccc3c(c21)[C@H](c1ccc(Cl)cc1)Oc1ccccc1-3	698	102	913	107						
C[C@H]1C(=O)C(C)(C)Nc2ccc3c(c21)[C@H](c1cccc(F)c1)Oc1ccccc1-3	504	114	864	107	26	8.7	28			
C[C@@H]1C(=O)C(C)(C)Nc2ccc3c(c21)[C@H](c1ccccc1)Oc1ccccc1-3	732	92	249	92	23.5	10	6.6			
C[C@@H]1C(=O)C(C)(C)Nc2ccc3c(c21)[C@H](c1cccc(F)c1)Oc1ccccc1-3	620	106	193	96	14.8	6.3	2.6			

Now from value to compound:

Ki (Androgen receptor) [nM]	Efficacy [1] [%]	Ki (Glucocorticoid receptor) [nM]	Efficacy [2] [%]	EC50 (Progesterone receptor [3]) [nM]	EC50 (Progesterone receptor [4]) [nM]	Ki (Progesterone receptor [5]) [nM]	IC50 (Progesterone receptor [6]) [nM]	Efficacy [7] [%]	EC50 (Progesterone receptor [8]) [nM]	Compound
1090	93	257	85	37	14	16.6				C[C@@H]1C(=O)C(C)(C)Nc2ccc3c(c21)[C@H](c1cccc(C(F)(F)F)c1)Oc1ccccc1-3
			47	27						CC1=CC(C)(C)Nc2ccc3c(c21)C(c1cccc(Cl)c1)Oc1ccc(F)cc1-3 (centres undefined)
			48						32	CC1=CC(C)(C)Nc2ccc3c(c21)C(c1ccc(Cl)cc1)Oc1ccccc1-3 (centres undefined)
807	66	250	103	63	16	123				C[C@H]1C(=O)C(C)(C)Nc2ccc3c(c21)[C@H](c1cccc(C(F)(F)F)c1)Oc1ccccc1-3
						24.6	376	84		CC1(C)CC(=O)c2c(ccc3c2C(c2ccc(Cl)cc2)Oc2ccccc2-3)N1 (centres undefined)
			55	51						CC1=CC(C)(C)Nc2ccc3c(c21)/C(=C/c1cccc(F)c1)Oc1ccccc1-3
	114				47	6.3				CC1CC(C)(C)Nc2ccc3c(c21)/C(=C/c1cccc(F)c1)Oc1ccccc1-3 (centres undefined)
